# Reference: ChEMBL document CHEMBL1154218, “Design and synthesis of dipeptidyl nitriles as potent, selective, and reversible inhibitors of cathepsin C” (Bioorg Med Chem Lett, 2009)
# Experiments:
# Dipeptidyl peptidase 1 = Dipeptidyl peptidase 1 (Homo sapiens, UniProt P53634); assay: Inhibition of human recombinant cathepsin C
# How it was run: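 Enzyme: purified human recombinant cathepsin C. IC50 in nM given as mean with standard deviation of at least three experiments.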
# [1] = Metabolic stability in rat whole blood assessed as compound remaining after 30 mins; assay type: ADME, tissue-based; conditions: read-out: Activity
# How it was run: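 Compound incubated in fresh rat whole blood for 30 min at 25 °C. Read-out is % of intact parent remaining, with amide hydrolysis products (P2 amino acid, P1 amino nitrile) monitored.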
# [2] = Half life in iv dosed rat; assay type: ADME, organism-based; conditions: in vivo
# How it was run: (§1)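 Rats dosed intravenously. Plasma samples were analysed for parent and metabolites to give clearance (ml/min/kg) and half-life.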
# [3] = Clearance in iv dosed rat; assay type: ADME, organism-based; conditions: in vivo; how it was run: as §1
# U-937 = assay: Cytotoxicity against human U937 cells at 30 uM up to 72 hrs; assay type: functional, cell-based
# How it was run: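 Human U937 cells were exposed to compound at 30 µM for up to 72 h and assessed for cytotoxicity.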
# Rattus norvegicus = organism: Rattus norvegicus; assay: Metabolic stability in rat whole blood
# Sequence of Dipeptidyl peptidase 1 (P53634 25-134 limits assumed): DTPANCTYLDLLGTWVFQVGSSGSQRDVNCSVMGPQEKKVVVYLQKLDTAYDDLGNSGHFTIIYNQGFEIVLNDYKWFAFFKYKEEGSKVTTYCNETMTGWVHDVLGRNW
# Sequence of Dipeptidyl peptidase 1 (P53634 231-394 limits assumed): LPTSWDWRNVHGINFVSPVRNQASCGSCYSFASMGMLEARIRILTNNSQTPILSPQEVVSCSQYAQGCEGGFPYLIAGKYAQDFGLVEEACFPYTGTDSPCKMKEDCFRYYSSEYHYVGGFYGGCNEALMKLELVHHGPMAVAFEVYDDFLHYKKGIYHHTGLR
# Sequence of Dipeptidyl peptidase 1 (P53634 395-463 limits assumed): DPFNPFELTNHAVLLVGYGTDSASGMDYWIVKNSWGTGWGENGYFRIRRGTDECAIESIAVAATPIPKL
IC50 (Dipeptidyl peptidase 1),SMILES,further results
2190 nM,N#C[C@]1(NC(=O)[C@@H]2C[C@H](F)CN2)C[C@H]1c1ccccc1,
215 nM,CC(C)[C@@H](C#N)NC(=O)[C@@H](N)Cc1cccs1,remaining at 0.5 h [1]: 11%
63 nM,CC1(C)CC1(C#N)NC(=O)[C@@H](N)Cc1cccs1 (stereo partly drawn),
1580 nM,CCSCC[C@H](N)C(=O)N[C@H](C#N)Cc1c[nH]c2ccccc12,
330 nM,CC(C)[C@H](N)C(=O)N[C@H](C#N)Cc1c[nH]c2ccccc12,
1 nM,N#C[C@H](Cc1ccc2ccccc2c1)NC(=O)[C@@H](N)Cc1cccs1,half-life [2]: < 30 min; clearance [3]: > 100 mL/min/kg
0.7 nM,N#C[C@H](Cc1nc2ccccc2s1)NC(=O)[C@@H](N)Cc1cccs1,half-life [2]: < 30 min; clearance [3]: > 100 mL/min/kg
0.3 nM,N#C[C@H](Cc1ccc(-c2ccccc2)s1)NC(=O)[C@@H](N)Cc1cccs1,half-life [2]: < 30 min; clearance [3]: > 100 mL/min/kg
2500 nM,C[C@@H]1CN[C@H](C(=O)N[C@H](C#N)Cc2ccccc2)C1,
> 10000 nM,N#C[C@H](Cc1ccc(F)cc1)NC(=O)[C@@H]1CCCN1,
> 3000 nM,CC(C)(C)[C@@H](C#N)NC(=O)[C@@H](N)Cc1cccs1,remaining at 0.5 h [1]: 83%
3.8 nM,N#C[C@@H](NC(=O)[C@@H](N)Cc1cccs1)C(c1ccccc1)c1ccccc1,half-life [2]: < 30 min; clearance [3]: > 100 mL/min/kg
495 nM,N#C[C@H](Cc1ccccc1)NC(=O)[C@@H]1C[C@H](Cl)CN1,
1830 nM,N#CC1(NC(=O)[C@@H](N)Cc2cccs2)CCC1,
336 nM,CS[C@@H]1CN[C@H](C(=O)NC2(C#N)CC2)C1,
630 nM,CCSC[C@H](N)C(=O)N[C@H](C#N)Cc1c[nH]c2ccccc12,
11000 nM,CSCC[C@H](N)C(=O)NCCc1c[nH]c2ccccc12,
133 nM,N#C[C@H](Cc1ccccc1)NC(=O)[C@@H]1C[C@H](F)CN1,

IC50 (Dipeptidyl peptidase 1),SMILES,further results
271 nM,CCS[C@@H]1CN[C@H](C(=O)N[C@H](C#N)Cc2ccccc2)C1,
1420 nM,CC(C)(C#N)NC(=O)[C@@H](N)Cc1cccs1,
880 nM,N#CC1(NC(=O)[C@@H]2C[C@H](F)CN2)CC1,
29 nM,CS[C@@H]1CN[C@H](C(=O)N[C@H](C#N)Cc2ccccc2)C1,
200 nM,CSCC[C@H](N)C(=O)N[C@H](C#N)Cc1c[nH]c2ccccc12,
1230 nM,N#CC1(NC(=O)[C@@H](N)Cc2cccs2)CC1c1ccccc1 (mixture of isomers),
1.7 nM,CS[C@@H]1CN[C@H](C(=O)N[C@H](C#N)Cc2ccc(-c3ccccc3)cc2)C1,
17 nM,N#CCNC(=O)[C@@H](N)Cc1cccs1,remaining at 0.5 h [1]: 6%
,N#C[C@@]1(NC(=O)[C@@H](N)Cc2cccs2)C[C@@H]1c1ccccc1,half-life [2]: 84 min; Activity (U-937): Not toxic; Stability (Rattus norvegicus): Stable; clearance [3]: 35 mL/min/kg; remaining at 0.5 h [1]: > 98%
5.8 nM,N#C[C@H](Cc1c[nH]c2ccccc12)NC(=O)[C@@H](N)Cc1cccs1,remaining at 0.5 h [1]: 0%
8.2 nM,N#C[C@H](Cc1ccc(-c2ccccc2)cc1)NC(=O)[C@@H]1C[C@H](F)CN1,
11 nM,N#C[C@H](CCc1ccccc1)NC(=O)[C@@H](N)Cc1cccs1,
17 nM,N#C[C@]1(NC(=O)[C@@H](N)Cc2cccs2)C[C@H]1c1ccccc1,
0.9 nM,N#C[C@H](Cc1ccccc1)NC(=O)[C@@H](N)Cc1cccs1,half-life [2]: < 30 min; clearance [3]: > 100 mL/min/kg; remaining at 0.5 h [1]: 0%
1080 nM,CO[C@@H]1CN[C@H](C(=O)N[C@H](C#N)Cc2ccccc2)C1,
4810 nM,N#C[C@H](Cc1ccccc1)NC(=O)[C@@H]1CCCN1,
5.1 nM,N#C[C@H](CC1CCCCC1)NC(=O)[C@@H](N)Cc1cccs1,
12 nM,N#CC1(NC(=O)[C@@H](N)Cc2cccs2)CC1,half-life [2]: 30 min; clearance [3]: 113 mL/min/kg; remaining at 0.5 h [1]: 92%
